# Test results published in PubChem BioAssay AID588842 (Broad Institute, 2011).
# Inconclusive results are not listed. Active and inactive are the calls of the source.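 The calls were made as follows: active = cytotoxic compounds whose fitted half-effect concentration is at most twice the top tested dose in every test run; inconclusive = test runs disagree, or a flat moderate drop, or a poor fit; inactive = inactive in every run, including wrong-direction effects.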
# System: not listed separately
# Assay: ldlA[mSR-BI] cell viability loss – CellTiter-Glo ATP, 24 h, dry powder, set 4, cytotoxicity control for HDL uptake inhibitor project, dose response (AID 588842)
# Details: ldlA[mSR-BI] CHO cells viability, CellTiter-Glo ATP, 24 h; at 35 µM (top of the series)
# Outline: (§1)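 Test system: ldlA[mSR-BI] cells / Buffer or medium: Ham's F12 medium with 10% FCS and PSG / Timing: 24 h compound exposure at 37 °C, then 10 min CellTiter-Glo incubation / Detection: luciferase luminescence reporting cellular ATP, CellTiter-Glo reagent / Measure: IC50 from compound dose-response curves of cell viability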
row,Structure (SMILES),"activity change, negative = cytotoxicity"
1,CCC(=O)N1CCc2cc(-c3csc(NC(=O)c4ccncc4)n3)ccc21,-2.04% (inactive)
2,CC(C(=O)NC1CCCC1)N(C(=O)Cc1ccccc1)C1CCCCC1 (configuration not stated),-1.74% (inactive)
3,CCC(=O)N1CCc2cc(-c3csc(NC(=O)c4cnco4)n3)ccc21,-1.99% (inactive)
4,O=C(Nc1nc(-c2ccc3c(c2)CCN3S(=O)(=O)c2ccccc2)cs1)c1ccco1,-30.8% (inactive)
5,CCC(=O)N1CCc2cc(-c3csc(NC(=O)c4ccc(Cl)cc4)n3)ccc21,-5.95% (inactive)
6,CCC(=O)N1CCc2cc(-c3csc(NC(=O)c4cccnc4)n3)ccc21,-3.5% (inactive)
7,C[C@@H]1CN([C@H](C)CO)C(=O)c2cc(NC(=O)Cc3cn(C)c4ccccc34)ccc2O[C@H]1CN(C)S(=O)(=O)c1ccc(Cl)cc1,-19% (inactive)
8,COc1ccc(-c2nnn(CC(=O)N(C3CCCCC3)C(C)C(=O)NC3CCCC3)n2)cc1OC (configuration not stated),-11.1% (inactive)
9,CC(C(=O)NC1CCCC1)N(C(=O)Cn1nnc(-c2ccc3c(c2)OCO3)n1)C1CCCCC1 (configuration not stated),-16.1% (inactive)
10,CCC(=O)N1CCc2cc(-c3csc(NC(=O)c4ccoc4)n3)ccc21,-8.58% (inactive)
11,CCC(=O)N1CCc2cc(-c3csc(NC(=O)c4ccco4)n3)ccc21,-17.6% (inactive)
12,CCC(=O)N1CCc2cc(-c3csc(N)n3)ccc21,-18.4% (inactive)
13,CCC(=O)N1CCc2cc(-c3csc(NC(=O)c4ccc(OC)cc4)n3)ccc21,-11.6% (inactive)

# Same assay, conditions: ldlA[mSR-BI] CHO cells viability, CellTiter-Glo ATP, 24 h; at 68 µM (top of the series)
row,Structure (SMILES),"activity change, negative = cytotoxicity"
1,CCOc1ccc(NC(=O)CN2CCN(CC(=O)Nc3cc(OC)cc(OC)c3)CC2)cc1,-20% (inactive)

# System: ldlA[mSR-BI] CHO cells viability, CellTiter-Glo ATP, 24 h
# Assay: as above
# Details: not given
# Outline: as §1
row,Structure (SMILES),AC50
1,CC(C)NC(=O)Nc1cccc2c1O[C@H](CN(C)Cc1ccc(Cl)c(Cl)c1)[C@@H](C)CN([C@@H](C)CO)C2=O,58 µM
2,CCC(=O)N1CCc2cc(-c3csc(NC(=O)c4ccccc4)n3)ccc21,67.8 µM
3,CCCCCCC1CCC/C1=N\NC(N)=S (configuration not stated),3.86 µM
4,C[C@@H]1CN([C@H](C)CO)C(=O)c2cc(NC(=O)Cc3cn(C)c4ccccc34)ccc2O[C@H]1CN(C)S(=O)(=O)c1ccc(F)cc1,47.7 µM
5,COc1c(NC(=O)C(=O)c2ccc(OCCN3CCOCC3)c3ccccc23)cc(C(C)(C)C)cc1NS(C)(=O)=O,15.5 µM
6,CCOc1ccccc1/C=C/c1onc(C)c1S(=O)(=O)N1CCC(C(=O)NC(C)(C)C)CC1,30.1 µM
7,CCC(=O)N1CCc2cc(-c3csc(NC(=O)c4ccc(F)cc4)n3)ccc21,48.2 µM
8,C[C@H]1CN([C@@H](C)CO)C(=O)c2cccc(NC(=O)Nc3ccccc3)c2O[C@@H]1CN(C)Cc1ccc(Cl)c(Cl)c1,29.8 µM
